Test results taken from ChEMBL document CHEMBL3112569, “3-Ketone-4,6-diene ceramide analogs exclusively induce apoptosis in chemo-resistant cancer cells” (Bioorg Med Chem, 2014).
Activity calls are given as the source filed them. The rule behind the calls is not given here.

What was measured:
[1] = molecular target: T1, Ceramide glucosyltransferase (Homo sapiens) (UniProt Q16739); assay: Inhibition of GCS in human NCI/ADR-RES cells assessed as decrease in ratio of glucosylceramide to ceramide level at IC50 after 4 hrs by TLC assay; type: cell-based
T1 sequence (whole entry): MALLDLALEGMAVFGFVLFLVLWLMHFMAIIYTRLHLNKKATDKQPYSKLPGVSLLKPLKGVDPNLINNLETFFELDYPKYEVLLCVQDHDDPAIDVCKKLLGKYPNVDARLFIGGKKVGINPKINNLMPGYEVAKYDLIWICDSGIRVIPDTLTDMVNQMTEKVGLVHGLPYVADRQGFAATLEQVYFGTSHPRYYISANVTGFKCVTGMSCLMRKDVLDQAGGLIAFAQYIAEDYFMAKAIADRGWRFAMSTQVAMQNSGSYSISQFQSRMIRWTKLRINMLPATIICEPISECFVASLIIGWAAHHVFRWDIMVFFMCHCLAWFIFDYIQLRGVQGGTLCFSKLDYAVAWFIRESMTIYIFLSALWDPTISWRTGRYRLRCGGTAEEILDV

[2] = molecular target: T1, Ceramide glucosyltransferase (Homo sapiens); assay: Inhibition of GCS in human OVCAR8 cells assessed as decrease in ratio of glucosylceramide to ceramide level at IC50 after 4 hrs by TLC assay; type: cell-based; conditions: OVCAR-8
[3] = Cytotoxicity against human MCF7/DX cells assessed as cell viability after 72 hrs by CellTiter-Glo luminescence assay; type: functional, cell-based
Method in brief: (§1)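 Cells grown overnight at 4000 per well in RPMI-1640 with 10% FBS, then treated with analogs for 72 h. Viability measured as luminescent ATP after incubation with CellTiter-Glo reagent. Three independent experiments.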

[4] = test system: MCF7; assay: Cytotoxicity against human MCF7 cells assessed as cell viability after 72 hrs by CellTiter-Glo luminescence assay; type: functional, cell-based; conditions: MCF7, 72 h; method in brief: as §1
[5] = test system: OVCAR-8; assay: Cytotoxicity against human OVCAR8 cells assessed as cell viability after 72 hrs by CellTiter-Glo luminescence assay; type: functional, cell-based; conditions: OVCAR-8, 72 h; method in brief: as §1
[6] = test system: NCI/ADR-RES; assay: Cytotoxicity against human NCI/ADR-RES cells assessed as cell viability after 72 hrs by CellTiter-Glo luminescence assay; type: functional, cell-based; method in brief: as §1
[7] = Cytotoxicity against human MCF-7TN-R cells assessed as colony formation after 10 to 12 days by crystal violet staining assay; type: functional, cell-based
Method in brief: (§2)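 Colony formation: 1000 cells per well in 10% DMEM, 24 h adhesion, then graded analog dilutions until colonies formed (generally 10–12 days). Fixed in 3% glutaraldehyde 30 min, stained 40 min with 0.2% crystal violet/20% methanol. Colonies over 30 cells hand-counted, normalized to DMSO control, IC50 from dose–response fit.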

[8] = test system: MDA-MB-231; assay: Cytotoxicity against human MDA-MB-231 cells assessed as colony formation after 10 to 12 days by crystal violet staining assay; type: functional, cell-based; method in brief: as §2
[9] = test system: MCF7; assay: Cytotoxicity against human MCF7 cells assessed as colony formation after 10 to 12 days by crystal violet staining assay; type: functional, cell-based; method in brief: as §2
[10] = Cytotoxicity against human MCF-7TN-R cells assessed as cell viability after 24 hrs by MTT assay; type: functional, cell-based
Method in brief: (§3)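 Cells seeded at 7500–10,000 per well in phenol-free DMEM and allowed 24 h to adhere. Exposed to graded analog concentrations (1 to 100 μM) for 24 h, then MTT added for 3–4 h. Formazan dissolved in 20% SDS/50% DMF for 24 h, absorbance read at 550 nm. Expressed as % of DMSO vehicle, run in quadruplicate on three occasions, IC50 from dose–response fit.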

[11] = test system: MDA-MB-231; assay: Cytotoxicity against human MDA-MB-231 cells assessed as cell viability after 24 hrs by MTT assay; type: functional, cell-based; conditions: MDA-MB-231, 24 h; method in brief: as §3
[12] = test system: MCF7; assay: Cytotoxicity against human MCF7 cells assessed as cell viability after 24 hrs by MTT assay; type: functional, cell-based; conditions: MCF7, 24 h; method in brief: as §3
[13] = Induction of apoptosis in human MCF-7TN-R cells assessed as caspase-9 activation at 2 times IC50 determined from MTT assay after 24 hrs by caspase Glo 9 assay relative to vehicle-treated control; type: functional
Method in brief: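 MCF-7TN-R cells at 7500–10,000 per well in phenol-free DMEM adhered 24 h, then exposed 24 h at twice the MTT-derived IC50. Caspase-9 activity read by Caspase-Glo 9 luminescence, relative to DMSO vehicle. Triplicate on three occasions.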

[14] = (§4) Induction of apoptosis in human MCF-7TN-R cells at 2 times IC50 determined from MTT assay after 24 hrs by ELISA relative to control; type: functional
Method in brief: (§5)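 MCF-7TN-R cells at 7500–10,000 per well in phenol-free DMEM adhered 24 h, then treated 24 h at twice the MTT-derived IC50. DNA fragmentation read with cell death detection ELISA. Normalized to MTT viability on the same plate, duplicate on three occasions.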

[15] = Cytotoxicity against human MCF-7TN-R cells assessed as cell viability after 24 to 48 hrs by MTT assay; type: functional, cell-based
[16] = species: Homo sapiens; assay: as §4; type: functional; method in brief: as §5

**Q.** With `CCCCCCCCCCCCCCNC(=O)[C@H](CO)/N=C/c1ccccc1` as the molecule, how does the Ratio [1] read?
**A.** 0.8

**Q.** And the Ratio [2]?
**A.** 0.9

**Q.** And the IC50 [3]?
**A.** 10.1 µM

**Q.** And the IC50 [4]?
**A.** 14.1 µM

**Q.** What about the IC50 [5] of the same molecule?
**A.** 16.3 µM

**Q.** What about the IC50 [6] of the same molecule?
**A.** 13.8 µM

**Q.** For `CCCCCCCCCCCCC/C=C/[C@@H](O)[C@H](CO)NC(=O)Cc1ccccc1`, which IC50 [7] is on record?
**A.** 5.62 µM

**Q.** And the IC50 [8]?
**A.** 1.59 µM

**Q.** What about the IC50 [9] of the same molecule?
**A.** 4.18 µM

**Q.** And the IC50 [10]?
**A.** 4.74 µM

**Q.** And the IC50 [11]?
**A.** 51.2 µM

**Q.** What about the IC50 [12] of the same molecule?
**A.** 37.3 µM

**Q.** What does the source list for `CCCCCCCCCC/C=C/C=C/C(=O)[C@H](CO)NC(=O)Cc1ccccc1`?
**A.** Ratio [1]: 1; Ratio [2]: 0.6; IC50 [3]: 3.92 µM; IC50 [4]: 3.92 µM; IC50 [5]: 7.82 µM; fold change (FC) [13]: 3.59; IC50 [6]: 4.92 µM; fold change (FC) [14]: 4.3; IC50 [7]: 1.81 µM; IC50 [8]: 1.4 µM; IC50 [9]: 3.4 µM; IC50 [10]: 4.26 µM; IC50 [11]: 161 µM; IC50 [12]: 22 µM

**Q.** For `CCCCCCCCCCC/C=C/C=C/[C@@H](O)[C@H](CO)NC(=O)CCCCCCC`, which IC50 [15] is on record?
**A.** 11.3 µM

**Q.** Which IC50 [7] does the source give for `CCCCCCCCCC/C=C/C=C/[C@@H](O)[C@@H]1COC(C)(C)N1C(=O)OC(C)(C)C` here?
**A.** 5.19 µM

**Q.** What about the IC50 [8] of the same molecule?
**A.** 3.17 µM

**Q.** And the IC50 [9]?
**A.** 5.69 µM

**Q.** What about the IC50 [10] of the same molecule?
**A.** 9.91 µM

**Q.** What about the IC50 [11] of the same molecule?
**A.** 75.2 µM

**Q.** And the IC50 [12]?
**A.** 26.4 µM

**Q.** For `CCCCCCCCCCCCC/C=C/[C@@H](O)[C@H](CO)NC(=O)CCCCCCC`, which “fold change (FC)” value [13] is on record?
**A.** 1.18

**Q.** And the Activity [16]?
**A.** Active

**Q.** What does the source list for `CCCCCCCCCC/C=C/C=C/C(=O)[C@@H]1COC(C)(C)N1C(=O)OC(C)(C)C`?
**A.** fold change (FC) [13]: 1.86; fold change (FC) [14]: 3.09; IC50 [7]: 1.85 µM; IC50 [8]: 1.45 µM; IC50 [9]: 5.07 µM; IC50 [10]: 4.05 µM; IC50 [11]: 17.2 µM; IC50 [12]: 3.91 µM

**Q.** With `CCCCCCCCCCCCCCNC(=O)[C@H](CO)NC(=O)Cc1ccccc1` as the molecule, how does the IC50 [7] read?
**A.** 10.1 µM

**Q.** And the IC50 [8]?
**A.** 17.6 µM

**Q.** And the IC50 [9]?
**A.** 10.2 µM

**Q.** What about the IC50 [10] of the same molecule?
**A.** 29 µM

**Q.** And the IC50 [12]?
**A.** 234 µM
